Laboratory results from ChEMBL document CHEMBL1138854, “Synthesis and antitumor activity of guanylhydrazones from 6-(2,4-dichloro-5-nitrophenyl)imidazo[2,1-b]thiazoles and 6-pyridylimidazo[2,1-b]thiazoles(1)” (2006).
Activity calls are given as the source filed them. The calls are words filed in the database; no cut-off is given here.

Assays:
[1] = Antitumor activity against melanoma cell lines of the NCI60 panel; format: functional; details: Homo sapiens; for TGI: read-out: pTGI (converted)
Method in brief: (§1)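 Run by NCI in the 60-cell-line panel (details in Supporting Information). Highest concentration 10^-4 M unless noted (one case 10-2.6 M). Values expressed as -log molar concentration giving 50% growth inhibition (pGI50), total cytostasis (pTGI) or 50% cell kill (pLC50); only values >4.00 reported; mean graph midpoint is the calculated panel mean.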

HL-60 [2] = test: Mitochondrial potential in HL60 cells assessed as decrease in ATP level at 0.5 uM; format: functional, cell-based; details: Homo sapiens
NSCLC = test: Antitumor activity against NSCLC cell lines of the NCI60 panel; format: functional; details: Homo sapiens; for TGI: read-out: pTGI (converted); method in brief: as §1
[3] = Antitumor activity against renal cell lines of the NCI60 panel; format: functional, Homo sapiens; details: Homo sapiens, renal; for TGI: read-out: pTGI (converted); method in brief: as §1
[4] = Antitumor activity against breast cell lines of the NCI60 panel; format: functional; details: Homo sapiens; for TGI: read-out: pTGI (converted); method in brief: as §1
[5] = Antitumor activity against CNS cell lines of the NCI60 panel; format: functional; details: Homo sapiens; for TGI: read-out: pTGI (converted); method in brief: as §1
[6] = Antitumor activity against colon cell lines of the NCI60 panel; format: functional; details: Homo sapiens; for TGI: read-out: pTGI (converted); method in brief: as §1
[7] = Antitumor activity against ovarian cell lines of the NCI60 panel; format: functional; details: Homo sapiens; for TGI: read-out: pTGI (converted); method in brief: as §1
[8] = Antitumor activity against leukemia cell lines of the NCI60 panel; format: functional; details: Homo sapiens; for TGI: read-out: pTGI (converted); method in brief: as §1
[9] = Antitumor activity against prostate cell lines of the NCI60 panel; format: functional; details: Homo sapiens; for TGI: read-out: pTGI (converted); method in brief: as §1
[10] = target: T1, S-adenosylmethionine decarboxylase proenzyme (Homo sapiens) (UniProt P17707); test: Inhibition of SAMDC in HL60 cells by release of radioactive CO2 from [14C-carboxyl]S-adenosylmethionine; details: HL-60
T1 sequence (whole entry): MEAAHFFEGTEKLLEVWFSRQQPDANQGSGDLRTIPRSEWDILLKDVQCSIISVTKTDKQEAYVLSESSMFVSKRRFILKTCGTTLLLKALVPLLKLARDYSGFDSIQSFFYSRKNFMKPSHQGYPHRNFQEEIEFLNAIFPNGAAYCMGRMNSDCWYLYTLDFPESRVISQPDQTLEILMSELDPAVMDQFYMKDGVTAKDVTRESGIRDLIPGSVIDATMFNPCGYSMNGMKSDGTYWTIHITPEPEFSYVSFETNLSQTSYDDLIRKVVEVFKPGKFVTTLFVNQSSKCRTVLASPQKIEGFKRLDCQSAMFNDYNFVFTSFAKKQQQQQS

HL-60 [11] = test: Reduction in G0/G1 phase of cell cycle arrest in HL60 cells; format: functional, cell-based; details: Homo sapiens
Method in brief: (§2)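 HL60 cells (RPMI 1640, 10% FCS, 2 mM glutamine, 37 °C, 5% CO2) exposed to graded concentrations for 24 h; compound in DMSO diluted in complete medium, DMSO vehicle controls. Nuclei isolated, kept at 4 °C in dark, stained with 50 µg/mL propidium iodide just before flow cytometry; DNA profiles give G0/G1, S, G2/M fractions. Mean ± SEM of three determinations.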

HL-60 [12] = test: Induction of cell death in HL60 cells at 50 uM within 3 hrs relative to control; format: functional, Homo sapiens
Method in brief: (§3)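 Compound was dissolved in DMSO and diluted into complete medium; controls received matching DMSO. Cell death was scored by propidium iodide flow cytometry and by trypan blue exclusion. One experiment is shown, repeated three times.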

HL-60 [13] = test: Reduction in S phase of cell cycle arrest in HL60 cells; format: functional, cell-based; details: Homo sapiens; method in brief: as §2
HL-60 [14] = test: Induction of cell death in HL60 cells at 25 uM after 48 hrs relative to control; format: functional, Homo sapiens; method in brief: as §3
HL-60 [15] = test: Increase in p21 level in HL60 cells at 25 uM after 24 hrs; format: functional, cell-based; details: Homo sapiens
Method in brief: (§4)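 HL60 cells held 24 h with or without 25 µM compound (DMSO vehicle); cellular proteins extracted and p21 and p27 detected by Western blotting with specific antibodies. Repeated at least twice.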

HL-60 [16] = test: Induction of cell death in HL60 cells at 50 uM after 24 hrs relative to control; format: functional, Homo sapiens; method in brief: as §3
HL-60 [17] = test: Mitochondrial potential in HL60 cells assessed as decrease in mitochondrial membrane potential by DiOC6 staining at 25 uM after 24 hrs; design: scale not given: the % may be the effect or the level left
HL-60 [18] = test: Cell cycle arrest in HL60 cells by accumulation in G2/M phase at 25 uM after 24 hrs
HL-60 [19] = test: Increase in p27 level in HL60 cells at 25 uM after 24 hrs; format: functional, cell-based; details: Homo sapiens; method in brief: as §4
HL-60 [20] = test: Cell cycle arrest in HL60 cells by accumulation in G2/M phase; format: functional, cell-based; details: Homo sapiens; method in brief: as §2
HL-60 [21] = test: Reduction in cell proliferation of HL60 cells at 25 uM after 48 hrs relative to control; format: functional, Homo sapiens; design: scale not given: the % may be the effect or the level left
Method in brief: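 HL60 cells in complete RPMI medium incubated with compound (DMSO-diluted; vehicle controls); total cell number counted by flow cytometry relative to control. One experiment shown, repeated three times.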

SMILES	GI50 [1]	TGI [1]	Activity (HL-60 [2])	GI50 (NSCLC)	TGI (NSCLC)	GI50 [3]	TGI [3]	GI50 [4]	TGI [4]	GI50 [5]	TGI [5]	GI50 [6]	TGI [6]	GI50 [7]	TGI [7]	GI50 [8]	TGI [8]	GI50 [9]	TGI [9]	Activity [10]	further results
CCCc1cn2c(/C=N/NC(=N)N)c(-c3cc([N+](=O)[O-])c(Cl)cc3Cl)nc2s1	1.66 µM	3.09 µM	inactive	1.74 µM	3.24 µM	1.66 µM	3.09 µM	1.74 µM	3.47 µM	1.66 µM	3.09 µM	1.48 µM	2.75 µM	1.62 µM	3.02 µM	0.724 µM	1.95 µM	1.74 µM	3.39 µM	inactive	–
N=C(N)N/N=C/c1c(-c2ccncc2)nc2sc(Cl)cn12	5.89 µM	13.8 µM	inactive	6.76 µM	17 µM	6.61 µM	–	13.2 µM	40.7 µM	7.76 µM	20 µM	8.13 µM	27.5 µM	10.2 µM	20.9 µM	3.8 µM	11.7 µM	17.4 µM	33.1 µM	inactive	–
Cc1sc2nc(-c3ccccn3)c(/C=N/NC(=N)N)n2c1C	17 µM	33.1 µM	–	18.2 µM	37.2 µM	6.61 µM	31.6 µM	22.9 µM	41.7 µM	20.9 µM	41.7 µM	18.2 µM	40.7 µM	18.6 µM	37.2 µM	52.5 µM	83.2 µM	22.4 µM	57.5 µM	inactive	Activity (HL-60 [11]): Active; Activity (HL-60 [12]): 45%; Activity (HL-60 [13]): Active; Activity (HL-60 [14]): 25%; Activity (HL-60 [15]): Active; Activity (HL-60 [16]): 100%; Activity (HL-60 [17]): 50%; Activity (HL-60 [18]): 52%; Activity (HL-60 [19]): Active; Activity (HL-60 [20]): Dose-dependent effect; Activity (HL-60 [21]): > 80%
